Screening results (PubChem BioAssay)
Sampled rows, rich in hits. Any-hit rate of the full collection: about 2.9%.
OX1R antag-1 = human HCRTR1 antagonism. O43613. CHO/OX1R cells, Fluo-8 calcium fluorescence, orexin A. inhibition, % at 5 µM. hit rate 0.43% among 330,000. AID 434989;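 active = inhibition above its plate's threshold, mean inhibition of all tested compounds on the plate plus 3 SD, cut at about 37% in these data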;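 also: 0% = orexin A challenge wells and 100% = SB-334867-A antagonist wells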
Target sequence (O43613 whole entry, looked up): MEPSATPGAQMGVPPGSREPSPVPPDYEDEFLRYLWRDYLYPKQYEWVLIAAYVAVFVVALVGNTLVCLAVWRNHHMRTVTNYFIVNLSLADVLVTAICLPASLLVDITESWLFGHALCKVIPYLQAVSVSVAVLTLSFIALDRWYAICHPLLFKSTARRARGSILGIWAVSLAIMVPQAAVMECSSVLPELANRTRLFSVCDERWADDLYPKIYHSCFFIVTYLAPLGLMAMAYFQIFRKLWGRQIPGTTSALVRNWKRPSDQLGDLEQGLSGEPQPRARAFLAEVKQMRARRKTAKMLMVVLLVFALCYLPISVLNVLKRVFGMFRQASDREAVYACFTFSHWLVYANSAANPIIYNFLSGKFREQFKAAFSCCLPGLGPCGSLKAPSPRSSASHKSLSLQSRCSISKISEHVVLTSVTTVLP
CHO-K1 Ca antag = M1 antagonist counterscreen hit in parental CHO-K1 cells; AID 602250; hit rate 0.6% among 360,000; ATP-induced calcium, Fluo-8 fluorescence; inhibition, % at 3 µM;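 active = inhibition above a per-plate cutoff, the plate's mean sample inhibition plus 3 SD, cut at about 24% in these data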;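 also: 0% = DMSO plus EC80 ATP and 100% = DMSO alone without ATP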
CHO-K1 Ca PAM = counter-screen for M1 PAMs: effect in parental CHO-K1 cells; ATP EC20, Fluo-8 calcium fluorescence; 0% at ATP EC20, 100% at ATP max; hit rate 0.02% among 360,000; activation, % at 3 µM;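 active = activation above the run cutoff, the mean activation of all test compounds plus 3 SD, cut at about 40% in these data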;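 also: peak over basal fluorescence ratio in a 140 s read after ATP addition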
CHO-K1 Ca ag = nonselective activator or artifact in parental CHO-K1 cells | Fluo-8 calcium fluorescence; scaled to maximal ATP response, vehicle zero | hit rate 0.48% among 360,000 | activation, % at 3 µM | AID 602248; in the data active = activation above about 15%;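 also: untransfected CHO-K1 host cells lacking M1 receptor as counterscreen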
CHO parental Ca = signal in parental CHO cells, OX1R antagonist counter-screen. AID 463079. parental CHO-K1, ATP-induced calcium, Fluo-8 fluorescence. inhibition, % at 5.6 µM. hit rate 0.63% among 330,000;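 active = inhibition above that plate's mean sample inhibition plus 3 SD, cut at about 26% in these data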;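 also: 0% = ATP-challenged DMSO wells and 100% = DMSO wells without ATP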
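Material: parental CHO cells / Compound: single nominal dose of 5.6 µM per compound / Signal: Fluo-8 fluorescence / Replicates: singlicate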
OX1R antag-2 = OX1R (human) antagonism. O43613. OX1R-expressing cells, FRET antagonist read-out. inhibition, % at 6.6 µM. hit rate 1.8% among 330,000. AID 485270; in the data active = inhibition mostly above about 38%, no sharp cut-off; inactive = mostly below about 40%;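 also: 0% = agonist challenge alone and 100% = reference antagonist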
Starred values were filed as active, the others as inactive.

How did CC(=O)c1ccc(N2CCN(S(=O)(=O)c3ccc4c(c3)CC(C)N4C(=O)C3CC3)CC2)cc1 (stereo not drawn) do in these assays?
OX1R antag-1: -18; CHO-K1 Ca antag: -9; CHO-K1 Ca PAM: -3; CHO-K1 Ca ag: 5; CHO parental Ca: -1; OX1R antag-2: 21

Results for CN(C(=O)COc1ccccc1C(=O)NCCOc1ccccc1)c1ccccc1 ?
OX1R antag-1: 78*; CHO-K1 Ca antag: 25*; CHO-K1 Ca PAM: 1; CHO-K1 Ca ag: 11; CHO parental Ca: 92*; OX1R antag-2: 80*

Results for Cc1ccc(NC2=CC(=O)C(=O)c3ccccc32)cc1 ?
OX1R antag-1: -21; CHO-K1 Ca antag: -7; CHO-K1 Ca PAM: 14; CHO-K1 Ca ag: 0; CHO parental Ca: -22; OX1R antag-2: 52*

Results for CC1CCN(C(=O)COC(=O)c2ccc([N+](=O)[O-])o2)CC1 ?
OX1R antag-1: -5; CHO-K1 Ca antag: -10; CHO-K1 Ca PAM: 19; CHO-K1 Ca ag: 0; CHO parental Ca: -3; OX1R antag-2: 42*

Results for N#Cc1cc([N+](=O)[O-])ccc1NC(=O)CSc1n[nH]c(=O)n1C1CC1 ?
OX1R antag-1: -4; CHO-K1 Ca antag: -17; CHO-K1 Ca PAM: 7; CHO-K1 Ca ag: 1; CHO parental Ca: -1; OX1R antag-2: 33*

What do the screens show for `Cc1cc(S(=O)(=O)N2CCCCC2)ccc1OCC(=O)Nc1ccccc1`?
OX1R antag-1: -19; CHO-K1 Ca antag: -12; CHO-K1 Ca PAM: 9; CHO-K1 Ca ag: 9; CHO parental Ca: -22; OX1R antag-2: 11

How did O=C(COC(=O)c1cc(Cl)nc(Cl)c1)NC1CCCCCC1 do in these assays?
OX1R antag-1: -2; CHO-K1 Ca antag: 3; CHO-K1 Ca PAM: -2; CHO-K1 Ca ag: 0; CHO parental Ca: -6; OX1R antag-2: -1

What do the screens show for `O=C(O)CC1(CC(=O)Nc2ccc(C(F)(F)F)cc2)CCCC1`?
OX1R antag-1: 0; CHO-K1 Ca antag: -8; CHO-K1 Ca PAM: 28; CHO-K1 Ca ag: 1; CHO parental Ca: 0; OX1R antag-2: -9

What do the screens show for `C=C(C)c1cc2c(ccc3ccc(=O)oc32)o1`?
OX1R antag-1: 38; CHO-K1 Ca antag: 4; CHO-K1 Ca PAM: -5; CHO-K1 Ca ag: 0; CHO parental Ca: -20; OX1R antag-2: 75*

What do the screens show for `O=c1c2ccccc2nc(/C=C/c2cccc(Br)c2)n1CCCO`?
OX1R antag-1: -13; CHO-K1 Ca antag: 0; CHO-K1 Ca PAM: -2; CHO-K1 Ca ag: 5; CHO parental Ca: -19; OX1R antag-2: 20

Results for CN1CCN(C(=O)c2cccn(Cc3ccc(C(F)(F)F)cc3)c2=O)CC1 ?
OX1R antag-1: -8; CHO-K1 Ca antag: 5; CHO-K1 Ca PAM: 10; CHO-K1 Ca ag: 0; CHO parental Ca: -2; OX1R antag-2: 16

How did O=C(Cc1coc2ccc3ccccc3c12)Nc1nccs1 do in these assays?
OX1R antag-1: -10; CHO-K1 Ca antag: 26*; CHO-K1 Ca PAM: -7; CHO-K1 Ca ag: 0; CHO parental Ca: -6; OX1R antag-2: 19

What do the screens show for `CC(C)CN(C)C(=O)CCc1nnc(Cc2cccc(C(F)(F)F)c2)o1`?
OX1R antag-1: -22; CHO-K1 Ca antag: -13; CHO-K1 Ca PAM: 14; CHO-K1 Ca ag: 1; CHO parental Ca: -8; OX1R antag-2: 12

What do the screens show for `CC(=O)c1ccc(N(C(=O)CS(=O)CC(=O)Nc2ccc(F)cc2)C(C(=O)NC2CCCCC2)c2cccs2)cc1` (stereo not drawn)?
OX1R antag-1: -17; CHO-K1 Ca antag: 25*; CHO-K1 Ca PAM: -11; CHO-K1 Ca ag: -1; CHO parental Ca: -15; OX1R antag-2: 17

What do the screens show for `O=C(C1CCN(S(=O)(=O)c2ccc(Cl)c(C(F)(F)F)c2)CC1)N1CCC1`?
OX1R antag-1: -7; CHO-K1 Ca antag: 0; CHO-K1 Ca PAM: -3; CHO-K1 Ca ag: 2; CHO parental Ca: -10; OX1R antag-2: 7

Results for Cc1ccc(CSCCNC(=O)CN(c2ccccc2)S(C)(=O)=O)cc1 ?
OX1R antag-1: -18; CHO-K1 Ca antag: -8; CHO-K1 Ca PAM: 22; CHO-K1 Ca ag: 1; CHO parental Ca: -20; OX1R antag-2: 13

What do the screens show for `CC(C)C[C@H]1CN(CCCC[C@H]2CNC(=O)C(=O)N2CCc2ccc(O)cc2)C(=O)C(=O)N1CCc1ccc(O)cc1`?
CHO-K1 Ca antag: -1; CHO-K1 Ca PAM: -1; CHO-K1 Ca ag: 1

What do the screens show for `O=C(OCc1ccccc1)C1=NNC2C(=O)N(c3ccc(Br)cc3)C(=O)C12` (stereo not drawn)?
OX1R antag-1: -20; CHO-K1 Ca antag: -5; CHO-K1 Ca PAM: 16; CHO-K1 Ca ag: 1; CHO parental Ca: -18; OX1R antag-2: 11

How did Cc1cccn2c(=O)c3cc(C(=O)NCc4ccc(F)cc4)c(=N)n(CCCN4CCOCC4)c3nc12 do in these assays?
CHO-K1 Ca antag: -5; CHO-K1 Ca PAM: 19; CHO-K1 Ca ag: 0

What do the screens show for `CC(C)(C)c1cc[n+](-c2[nH]c(=O)sc2/C=N/NC(=O)c2ccccc2[O-])cc1`?
OX1R antag-1: 7; CHO-K1 Ca antag: 0; CHO-K1 Ca PAM: -9; CHO-K1 Ca ag: 0; CHO parental Ca: 25; OX1R antag-2: 57*

Results for CCn1c(=O)c(C(=O)NNC(=O)c2cccc(Cl)c2)c(O)c2ccccc21 ?
OX1R antag-1: 98*; CHO-K1 Ca antag: 3; CHO-K1 Ca PAM: -3; CHO-K1 Ca ag: 22*; CHO parental Ca: 95*; OX1R antag-2: 27

Results for O=C(NNC(=O)c1ccccc1O)c1ccc(Cl)c(S(=O)(=O)N2CCc3ccccc32)c1 ?
OX1R antag-1: 40*; CHO-K1 Ca antag: 40*; CHO-K1 Ca PAM: -11; CHO-K1 Ca ag: 10; CHO parental Ca: 57*; OX1R antag-2: 62*

Results for Cc1ccc(N(C)S(=O)(=O)c2csc(C(N)=O)c2)cc1C ?
OX1R antag-1: -18; CHO-K1 Ca antag: -9; CHO-K1 Ca PAM: 16; CHO-K1 Ca ag: 3; CHO parental Ca: -8; OX1R antag-2: -9

Results for O=C(Nc1cccc2[nH]ncc12)NS(=O)(=O)c1ccccc1 ?
OX1R antag-1: -7; CHO-K1 Ca antag: -9; CHO-K1 Ca PAM: 23; CHO-K1 Ca ag: 1; CHO parental Ca: -4; OX1R antag-2: -1

How did Cc1ccccc1CSc1nnc(-c2ccco2)n1Cc1ccco1 do in these assays?
OX1R antag-1: 5; CHO-K1 Ca antag: -2; CHO-K1 Ca PAM: 10; CHO-K1 Ca ag: 5; CHO parental Ca: -27; OX1R antag-2: 68*

How did Cc1c(CCOC(=O)c2ccc(N3CCOCC3)c([N+](=O)[O-])c2)sc[n+]1CC#N do in these assays?
OX1R antag-1: -20; CHO-K1 Ca antag: -9; CHO-K1 Ca PAM: 16; CHO-K1 Ca ag: 2; CHO parental Ca: -11; OX1R antag-2: 28

How did COc1ccc(/C=C(\C#N)C(=O)OCC(=O)N2CC(C)OC(C)C2)cc1 (stereo not drawn) do in these assays?
OX1R antag-1: -14; CHO-K1 Ca antag: -16; CHO-K1 Ca PAM: 3; CHO-K1 Ca ag: 0; CHO parental Ca: -9; OX1R antag-2: 24
